Twelve compounds from ChEMBL document CHEMBL3244012, “Guanylhydrazones with potential antileukemic activity. 2. Synthesis and structure-activity relationships of analogues of 4,4'-diacetyl-N,N'-diphenylurea bis(guanylhydrazone)” (J Med Chem, 1978) can be followed below.

Series [1] has as its target T1, DNA polymerase alpha catalytic subunit (Mus musculus) (UniProt P33609).
T1 sequence (whole entry): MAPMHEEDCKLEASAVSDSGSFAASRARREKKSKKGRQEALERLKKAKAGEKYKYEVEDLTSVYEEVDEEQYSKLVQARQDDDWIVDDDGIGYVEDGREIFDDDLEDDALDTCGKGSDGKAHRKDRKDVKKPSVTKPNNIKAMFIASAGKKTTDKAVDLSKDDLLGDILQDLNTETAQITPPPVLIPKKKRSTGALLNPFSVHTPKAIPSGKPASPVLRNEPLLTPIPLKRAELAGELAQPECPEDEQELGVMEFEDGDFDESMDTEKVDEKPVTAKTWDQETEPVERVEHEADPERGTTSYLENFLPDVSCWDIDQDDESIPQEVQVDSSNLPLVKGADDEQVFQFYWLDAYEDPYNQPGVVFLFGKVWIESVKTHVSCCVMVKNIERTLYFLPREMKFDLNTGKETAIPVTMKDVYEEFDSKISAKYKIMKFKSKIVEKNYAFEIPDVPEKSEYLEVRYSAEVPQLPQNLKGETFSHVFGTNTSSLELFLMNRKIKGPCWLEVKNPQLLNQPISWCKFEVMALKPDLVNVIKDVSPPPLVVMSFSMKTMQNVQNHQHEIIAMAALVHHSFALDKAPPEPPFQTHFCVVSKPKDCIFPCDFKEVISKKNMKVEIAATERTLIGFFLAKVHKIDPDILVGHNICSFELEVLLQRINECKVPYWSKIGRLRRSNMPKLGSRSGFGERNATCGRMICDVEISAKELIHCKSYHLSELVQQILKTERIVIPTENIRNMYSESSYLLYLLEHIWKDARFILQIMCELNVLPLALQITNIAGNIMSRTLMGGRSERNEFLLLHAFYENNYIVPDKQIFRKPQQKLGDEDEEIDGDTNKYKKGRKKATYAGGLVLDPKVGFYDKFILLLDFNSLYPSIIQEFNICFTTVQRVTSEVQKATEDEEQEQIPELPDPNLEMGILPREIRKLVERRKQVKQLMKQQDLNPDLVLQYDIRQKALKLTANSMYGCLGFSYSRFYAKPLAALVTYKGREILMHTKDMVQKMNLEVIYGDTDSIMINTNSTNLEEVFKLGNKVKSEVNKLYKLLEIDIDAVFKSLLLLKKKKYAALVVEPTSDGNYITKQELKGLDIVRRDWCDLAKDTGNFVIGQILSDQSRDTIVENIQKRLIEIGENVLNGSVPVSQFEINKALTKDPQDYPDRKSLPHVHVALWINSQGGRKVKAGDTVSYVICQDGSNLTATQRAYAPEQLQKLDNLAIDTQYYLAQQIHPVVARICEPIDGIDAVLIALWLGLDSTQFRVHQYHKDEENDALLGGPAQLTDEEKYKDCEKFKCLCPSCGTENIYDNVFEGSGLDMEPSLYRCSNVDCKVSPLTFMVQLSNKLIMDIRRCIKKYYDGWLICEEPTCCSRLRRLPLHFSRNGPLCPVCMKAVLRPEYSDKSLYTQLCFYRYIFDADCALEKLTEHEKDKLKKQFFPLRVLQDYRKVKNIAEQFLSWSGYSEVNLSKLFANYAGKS
In words: Inhibition of DNA polymerase alpha isolated from mouse L1210 cells assessed as reduction in DNA synthesis by cell-free system based assay. Put shortly:
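DNA polymerase α taken as a crude extract of mouse L1210 leukemia cells, assayed in a Bollum-type cell-free DNA synthesis system. Compounds added at different concentrations to the assay mixture before enzyme; initial reaction velocity measured.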

A further series concerns L1210. In words: Antitumor activity against mouse L1210 cells allografted in DBA/2J mouse assessed as survival at 30 mg/kg, ip dosed once daily on days 1 to 3 (reference value: 8.2 +/- 1.1 days). The following applies: route intraperitoneal. Type of series: functional.
The next series deals with TA3. In words: Cytotoxicity against mouse TA3 cells assessed as growth inhibition after 3 days. The following applies: TA3, 72 h, read-out: ID50 (the source's name). Type of series: functional. The procedure, abridged: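 Mouse mammary adenocarcinoma TA-3 cells grown in stationary tubes in RPMI 1640 with 10% horse serum; 50 000 cells inoculated with compound in medium, incubated upright 3 days. Growth read by protein assay; control growth six- to tenfold. Five tubes per concentration; inhibitory compounds retested at least twice. ID50 = 50% inhibitory concentration, between-test variation within ±10%.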

The nature of series [2]: Solubility in aqueous solvents. Type of series: physicochemical. The following applies: buffer.

Some results are limits rather than exact numbers.

In the case of `Br.Br.C/C(=N/NC(=N)N)c1ccc(NC(=O)NCc2ccc(/C(C)=N/NC(=N)N)cc2)cc1`, the inhibitory concentration in series [1] was found to be 110 µM. Further, in the series with L1210, the Survival amounted to 23 days. Also, in the series on TA3, the IC50 is 20 µM.

Take `Br.Br.C/C(=N\NC(=N)N)c1ccc(CNC(=O)NCc2ccc(/C(C)=N/NC(=N)N)cc2)cc1`: in the series on L1210, the Survival came out at 10.7 days. The IC50 in the series on TA3 stood at 90 µM.

On to `C/C(=N\NC(=N)N)c1ccc(NC(=O)Nc2ccc(/C(C)=N/NC(=N)N)cn2)cc1`, for which the Survival in the series with L1210 is 11.3 days. In addition, in the series on TA3, the IC50 was determined as 7 µM.

For `Br.Br.C/C(=N\NC(=N)N)c1ccc(NC(=O)N(C)c2ccc(/C(C)=N/NC(=N)N)cc2)cc1`, the inhibitory concentration in series [1] amounted to 80 µM. Also, the Survival in the series on L1210 was 14.3 days. In the series on TA3, the IC50 turned out to be 180 µM.

In the case of `C/C(=N/NC(N)=S)c1ccc(NC(=O)Nc2ccc(/C(C)=N/NC(N)=S)cc2)cc1`, the solubility result in series [2] is given as “Insoluble”.

For the compound `C/C(=N\NC(=N)N)c1ccc(NC(=O)Nc2ccc(/C(C)=N/NC(=N)N)cc2)cc1`, the inhibitory concentration in series [1] is 60 µM. Besides, the IC50 with TA3 is 6 µM.

As for `C/C(=N/NC(=N)N[N+](=O)[O-])c1ccc(NC(=O)Nc2ccc(/C(C)=N\NC(=N)N[N+](=O)[O-])cc2)cc1`, the solubility entry in series [2] was “Insoluble”.

For `C/C(=N\O)c1ccc(NC(=O)Nc2ccc(/C(C)=N/O)cc2)cc1`, the solubility result in series [2] is “Insoluble”.

`C/C(=N\NC(=N)N)c1ccc(N(C)C(=O)N(C)c2ccc(/C(C)=N/NC(=N)N)cc2)cc1`: the inhibitory concentration in series [1] turned out to be 310 µM. Besides, the Survival with L1210 was 1.7 days. For the same compound, the IC50 in the series on TA3 stood at 100 µM.

Take `C/C(=N\NC(=N)N)c1ccc(NC(=O)Nc2ccc(/C(C)=N/NC(=N)N)cn2)nc1`: in series [1], the inhibitory concentration came out at 160 µM. Also, the Survival in the series with L1210 is 11 days. Besides, the IC50 in the series with TA3 came to 7 µM.

For the compound `Br.Br.C/C(=N/NC(=N)N)c1ccc(CNC(=O)N(Cc2ccc(/C(C)=N/NC(=N)N)cc2)N=O)cc1`, the inhibitory concentration in series [1] was determined as 230 µM. In addition, the Survival in the series with L1210 is 10.5 days. In the series with TA3, the IC50 was > 100 µM.

In the case of `C/C(=N\NC(=N)N)c1ccc(NC(=O)Oc2ccc(/C(C)=N/NC(=N)N)cc2)cc1`, in series [1], the inhibitory concentration amounted to 170 µM. In addition, in the series with TA3, the IC50 is 180 µM.
